In assay [1] the test system is Escherichia coli. Put plainly: Antibacterial activity against Escherichia coli transformed with plasmid carrying MG1655 deltaBC/pXYM by p-iodonitrotetrazolium chloride colorimetric assay. In kind it is functional. In short, it runs like this:
(§1)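 Two-fold broth microdilution in Mueller-Hinton broth, read by p-iodonitrotetrazolium chloride colorimetric assay. MIC is the lowest concentration giving no visible growth. MG1655 ΔacrB ΔtolC strains carrying pABM or pXYM were always cultured with 100 μg/mL ampicillin and 1 mM IPTG. Medium, inoculum and 1% DMSO (final) served as negative control.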

In assay [2] the test system is Escherichia coli. In words: Antibacterial activity against Escherichia coli AG102 overexpressing AcrAB-TolC by p-iodonitrotetrazolium chloride colorimetric assay. In kind it is functional. In outline:
as §1

Assay [3] deals with Escherichia coli. In words: Antibacterial activity against Escherichia coli transformed with plasmid carrying MG1655 deltaBC/pABM by p-iodonitrotetrazolium chloride colorimetric assay. It counts as functional. In outline: as §1
The test system of assay [4] is Escherichia coli. In words: Inhibition of AcrAB-TolC pump in Escherichia coli AG100 assessed as increase in intracellular H33342 fluorescence at 15.6 ug/ml after 60 mins by efflux inhibition assay. In kind it is cell-based. In outline: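 AG100 (wild-type K-12) or AG100A (ΔacrAB) cells were grown in Luria broth at 37 °C and 200 rpm to OD600 1.0, PBS-washed and diluted to OD600 0.3. Cells took up 2.5 μM Hoechst 33342 with 22 mM glucose at 37 °C for about 30 min, then compound (0.06–64 μg/mL) or PAβN (15.6 μg/mL) was added. Fluorescence (Ex 350/Em 460 nm) was followed for 60 min and corrected for background. The last four time points were compared to dye-only control by ANOVA with Dunnett's test, run in duplicate.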

In brackets after ≈: the same amount, converted by molar mass. Activity calls are given as the source filed them. No cut-off for these calls is given here. Residues, ends and D or L forms follow the SMILES beside them. *: point of attachment. βNA = c1ccc2cc(N*)ccc2c1

For the compound `Cc1onc(-c2ccccc2)c1C(=O)N[C@@H]1C(=O)N2[C@@H]1SC(C)(C)[C@@H]2C(=O)O` [OXACILLIN], the MIC is greater than 1300 µg/mL against Escherichia coli [1], greater than 650 µg/mL against Escherichia coli [2] and greater than 1300 µg/mL with Escherichia coli [3].

For the compound `NC[C@H]1O[C@H](O[C@H]2[C@H](O)[C@@H](O[C@H]3O[C@H](CO)[C@@H](O)[C@H](N)[C@H]3O)[C@H](N)C[C@@H]2N)[C@H](O)[C@@H](O)[C@@H]1O` [KANAMYCIN], the MIC came out at 0.25 µg/mL (≈ 0.516 µM) in the assay on Escherichia coli [1], 16 µg/mL (≈ 33 µM) with Escherichia coli [2] and 2 µg/mL (≈ 4.13 µM) against Escherichia coli [3].

Consider `C[C@H]1COc2c(N3CCN(C)CC3)c(F)cc3c(=O)c(C(=O)O)cn1c23.C[C@H]1COc2c(N3CCN(C)CC3)c(F)cc3c(=O)c(C(=O)O)cn1c23.O` [LEVOFLOXACIN], for which the MIC with Escherichia coli [1], in the assay on Escherichia coli [2] and in the assay with Escherichia coli [3] was 0.13 µg/mL each time.

For `CC[C@H]1OC(=O)[C@H](C)[C@@H](O[C@H]2C[C@@](C)(OC)[C@@H](O)[C@H](C)O2)[C@H](C)[C@@H](O[C@@H]2O[C@H](C)C[C@H](N(C)C)[C@H]2O)[C@](C)(O)C[C@@H](C)C(=O)[C@H](C)[C@@H](O)[C@]1(C)O` [ERYTHROMYCIN], the MIC was determined as 32 µg/mL (≈ 43.6 µM) in the assay with Escherichia coli [1], 128 µg/mL (≈ 174 µM) against Escherichia coli [2] and 32 µg/mL (≈ 43.6 µM) against Escherichia coli [3].

Consider `O=C(N[C@H](CO)[C@H](O)c1ccc([N+](=O)[O-])cc1)C(Cl)Cl` [CHLORAMPHENICOL], for which the values for the MIC with Escherichia coli [1], against Escherichia coli [2] and with Escherichia coli [3] were 0.75 µg/mL (≈ 2.32 µM), 24 µg/mL (≈ 74.3 µM) and 24 µg/mL (≈ 74.3 µM), respectively.

`O=C(O)c1cn(C2CC2)c2cc(N3CCNCC3)c(F)cc2c1=O` [CIPROFLOXACIN] came in with an MIC with Escherichia coli [2] of 0.13 µg/mL (≈ 0.392 µM).

As to `CN(C)[C@@H]1C(O)=C(C(N)=O)C(=O)[C@@]2(O)C(O)=C3C(=O)c4c(O)cccc4[C@@](C)(O)[C@H]3C[C@@H]12` [TETRACYCLINE], the MIC came out at 0.25 µg/mL (≈ 0.563 µM) in the assay on Escherichia coli [1], 8 µg/mL (≈ 18 µM) with Escherichia coli [2] and 2 µg/mL (≈ 4.5 µM) in the assay on Escherichia coli [3].

For `N=C(N)NCCC[C@H](NC(=O)[C@@H](N)Cc1ccccc1)C(=O)Nc1ccc2ccccc2c1` (H-Phe-Arg-βNA), in the assay with Escherichia coli [4], the inhibition entry is “Active”.

Take `CCN1CCN(C(=O)N[C@@H](C(=O)N[C@@H]2C(=O)N3[C@@H]2SC(C)(C)[C@@H]3C(=O)O)c2ccccc2)C(=O)C1=O` [PIPERACILLIN]: the MIC is 512 µg/mL (≈ 989 µM) with Escherichia coli [1], 4 µg/mL (≈ 7.73 µM) in the assay on Escherichia coli [2] and greater than 512 µg/mL against Escherichia coli [3].

What is called MIC is the lowest concentration found to suppress growth. A lower MIC goes with inhibition by little substance.

These data come from ChEMBL document CHEMBL3576792, “Enhancement of antibiotic activity against multidrug-resistant bacteria by the efflux pump inhibitor 3,4-dibromopyrrole-2,5-dione isolated from a Pseudoalteromonas sp” (J Nat Prod, 2015).
